Compound activity from PubChem BioAssay.
Most compounds without a hit are left out; they make up all but 2.9% or so of the library.
OX1R antag-1: OX1R (HCRTR1) antagonists, primary screen, fluorescence, CHO/OX1R cells, Fluo-8 calcium, orexin A | actives 0.43% (n = 330,000) | Orexin/Hypocretin receptor type 1 (Homo sapiens), O43613 | AID 434989, 2010 | Fluo-8 calcium fluorescence | inhibition, % at 5 µM;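 active = inhibition above its plate's threshold, mean inhibition of all tested compounds on the plate plus 3 SD, cut at about 37% in these data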;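 also: 0% = orexin A challenge wells and 100% = SB-334867-A antagonist wells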
Target sequence (O43613 whole entry, looked up): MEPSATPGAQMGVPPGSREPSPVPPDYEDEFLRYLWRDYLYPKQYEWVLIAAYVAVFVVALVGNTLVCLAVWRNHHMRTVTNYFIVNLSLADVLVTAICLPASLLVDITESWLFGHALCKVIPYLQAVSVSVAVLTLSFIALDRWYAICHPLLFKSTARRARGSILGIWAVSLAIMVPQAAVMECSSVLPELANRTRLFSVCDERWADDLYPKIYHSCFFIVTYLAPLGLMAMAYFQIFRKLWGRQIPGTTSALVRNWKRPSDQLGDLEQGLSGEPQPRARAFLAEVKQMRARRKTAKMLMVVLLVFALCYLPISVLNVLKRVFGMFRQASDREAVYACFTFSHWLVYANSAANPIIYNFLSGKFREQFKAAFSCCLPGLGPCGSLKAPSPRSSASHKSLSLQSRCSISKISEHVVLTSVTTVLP
OX1R antag-2: antagonists of human orexin 1 receptor (OX1R); actives 1.8% (n = 330,000); inhibition, % at 6.6 µM; AID 485270, 2010; OX1R-expressing cells, FRET antagonist read-out; in the data active = inhibition mostly above about 38%, no sharp cut-off; inactive = mostly below about 40%;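 also: 0% = agonist challenge alone and 100% = reference antagonist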
CHO-K1 Ca antag: nonselective inhibitor or artifact in parental CHO-K1 cells; ATP-induced calcium, Fluo-8 fluorescence; inhibition, % at 3 µM; actives 0.6% (n = 360,000);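 active = inhibition above a per-plate cutoff, the plate's mean sample inhibition plus 3 SD, cut at about 24% in these data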;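 also: 0% = DMSO plus EC80 ATP and 100% = DMSO alone without ATP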
CHO-K1 Ca PAM: nonselective calcium activators in parental CHO-K1 cells, primary screen, counter-screen for M1 PAM project, cell-based, Fluo-8 calcium fluorescence, full deck, 1536-well | ATP EC20; 0% at ATP EC20, 100% at ATP max | activation, % at 3 µM | actives 0.02% (n = 360,000) | AID 602247, 2012;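 active = activation above the run cutoff, the mean activation of all test compounds plus 3 SD, cut at about 40% in these data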;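 also: peak over basal fluorescence ratio in a 140 s read after ATP addition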
CHO-K1 Ca ag: counter-screen for M1 agonists: effect in parental CHO-K1 cells. activation, % at 3 µM. actives 0.48% (n = 360,000). Fluo-8 calcium fluorescence; scaled to maximal ATP response, vehicle zero. AID 602248, 2012; in the data active = activation above about 15%;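 also: untransfected CHO-K1 host cells lacking M1 receptor as counterscreen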
CHO parental Ca: ATP-evoked calcium signal inhibitors, parental CHO, primary screen, counter-screen for OX1R antagonist project, cell-based, fluorescence, Fluo-8 calcium dye; parental CHO-K1, ATP-induced calcium, Fluo-8 fluorescence; inhibition, % at 5.6 µM; actives 0.63% (n = 330,000); AID 463079, 2010;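 active = inhibition above that plate's mean sample inhibition plus 3 SD, cut at about 26% in these data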;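 also: 0% = ATP-challenged DMSO wells and 100% = DMSO wells without ATP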
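Measured by: calcium-sensitive Fluo-8 fluorescence / Test system: CHO parental line / Controls: ATP-challenged DMSO wells low, unchallenged DMSO wells high / Measure: % inhibition / Compound: single nominal dose of 5.6 µM per compound / Replicates: single well per compound, no replicates / Reagent: ATP as calcium-mobilizing challenge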
Active calls of the source: *.

`CCCCCC1CCC(c2ccc(/C(N)=N/O)cc2)CC1` (stereo not drawn) gave OX1R antag-1 -7, OX1R antag-2 1, CHO-K1 Ca antag -4, CHO-K1 Ca PAM 0, CHO-K1 Ca ag 0 and CHO parental Ca 12.
For COc1ccccc1CCNC(=O)CSc1nc(=O)[nH]c2c1CCC2 the results were OX1R antag-1 -7, OX1R antag-2 7, CHO-K1 Ca antag -5, CHO-K1 Ca PAM 9, CHO-K1 Ca ag 1 and CHO parental Ca -5.
For CCOC(=O)c1nn(-c2ccc(Cl)cc2Cl)c(=N)c(C#N)c1C the results were OX1R antag-1 22, OX1R antag-2 10 and CHO parental Ca 20.
For CC(C)(C)OC(=O)C(C)(C)Sc1nnc(N)s1 the results were OX1R antag-1 -5, OX1R antag-2 7, CHO-K1 Ca antag -7, CHO-K1 Ca PAM 17, CHO-K1 Ca ag 1 and CHO parental Ca -8.
`COc1cc(C2CC(=O)c3c([nH]c(C(=O)OCCOC(C)C)c3C)C2)cc(OC)c1OC` (stereo not drawn) gave OX1R antag-1 -1, OX1R antag-2 19, CHO-K1 Ca antag 21, CHO-K1 Ca PAM -14, CHO-K1 Ca ag 5 and CHO parental Ca 31*.
COc1ccc(NCc2cc3cc(OC)ccc3[nH]c2=O)cc1 was read as OX1R antag-1 -34, OX1R antag-2 47*, CHO-K1 Ca antag -21, CHO-K1 Ca PAM 9, CHO-K1 Ca ag 0 and CHO parental Ca -22.
COC(=O)CN1C(=S)N(c2ccc(OC)cc2)C(=O)/C1=C/c1ccc(N2CCOCC2)cc1 was read as OX1R antag-1 26, OX1R antag-2 5, CHO-K1 Ca antag 10, CHO-K1 Ca PAM -1, CHO-K1 Ca ag 6 and CHO parental Ca 10.
`O=C(CSc1nnc2ccccn12)NNC(=O)c1cccc([N+](=O)[O-])c1` gave OX1R antag-1 -12, OX1R antag-2 27, CHO-K1 Ca antag -7, CHO-K1 Ca PAM 0, CHO-K1 Ca ag 1 and CHO parental Ca -6.
Screening O=C(Nc1c(Cl)cccc1Cl)C1CCN(C(=O)c2cccs2)CC1 returned OX1R antag-1 -18, OX1R antag-2 24, CHO-K1 Ca antag -10, CHO-K1 Ca PAM 6, CHO-K1 Ca ag 2 and CHO parental Ca -3.
Screening CCNC(=O)C1(C)CCN1Cc1cc(-c2ccccc2)n(C)n1 (stereo not drawn) returned CHO-K1 Ca antag -7, CHO-K1 Ca PAM 14 and CHO-K1 Ca ag 1.
Screening CCCCNc1c(-c2cccc(SC(C)CC)c2)nc2ccc(Cl)cn12 (stereo not drawn) returned OX1R antag-1 -14, OX1R antag-2 17, CHO-K1 Ca antag -19, CHO-K1 Ca PAM 20, CHO-K1 Ca ag 0 and CHO parental Ca -20.
`O=C(Nc1ncc([N+](=O)[O-])s1)c1ccc2c(c1)OCO2` gave OX1R antag-1 -1, OX1R antag-2 60, CHO-K1 Ca antag 1, CHO-K1 Ca PAM -3, CHO-K1 Ca ag 9 and CHO parental Ca 29*.
`CC(=O)N1CCN(c2nc3ccc([N+](=O)[O-])cc3s2)CC1` gave OX1R antag-1 4, OX1R antag-2 54*, CHO-K1 Ca antag -11, CHO-K1 Ca PAM -7, CHO-K1 Ca ag 4 and CHO parental Ca 15.
COC(=O)c1ccccc1NC(=O)c1sc(N)nc1C was read as OX1R antag-1 -28, OX1R antag-2 21, CHO-K1 Ca antag -6, CHO-K1 Ca PAM 14, CHO-K1 Ca ag 0 and CHO parental Ca -4.
`O=C(C[n+]1cc(-c2ccc(Cl)cc2)n2c1CCC2)N1c2ccccc2Sc2ccccc21` gave OX1R antag-1 -14, OX1R antag-2 12, CHO-K1 Ca antag 4, CHO-K1 Ca PAM -3, CHO-K1 Ca ag 0 and CHO parental Ca -4.
`CCC(=O)OCCNc1cc(Sc2nc3ccccc3[nH]2)c2nonc2c1[N+](=O)[O-]` gave OX1R antag-1 30, OX1R antag-2 93*, CHO-K1 Ca antag 5, CHO-K1 Ca PAM 18, CHO-K1 Ca ag -1 and CHO parental Ca 61*.
O=C(CC1SC(=Nc2ccccc2)N(CCCO)C1=O)Nc1ccc(Cl)cc1 (stereo not drawn) was read as OX1R antag-1 77*, OX1R antag-2 11, CHO-K1 Ca antag 8, CHO-K1 Ca PAM 8, CHO-K1 Ca ag 7 and CHO parental Ca 66*.
`Cc1ccc(NS(=O)(=O)c2ccc(NC(=O)c3cccc(NC(=O)C(C)C)c3)cc2)cc1` gave OX1R antag-1 82*, OX1R antag-2 49, CHO-K1 Ca antag -1, CHO-K1 Ca PAM 8, CHO-K1 Ca ag 2 and CHO parental Ca 67*.
For COC(=O)c1cc(C(=O)N2CCOCC2)cc([N+](=O)[O-])c1 the results were OX1R antag-1 8, OX1R antag-2 77*, CHO-K1 Ca antag -21, CHO-K1 Ca PAM -7, CHO-K1 Ca ag 0 and CHO parental Ca 11.
Screening COc1ccc(C2c3[nH]c4ccccc4c3CCN2C(=O)c2cc3ncccn3n2)c(F)c1 (stereo not drawn) returned OX1R antag-1 4, OX1R antag-2 10, CHO-K1 Ca antag 26*, CHO-K1 Ca PAM -11, CHO-K1 Ca ag 7 and CHO parental Ca 5.
Brc1cccc(C=Nc2cccc3ncccc23)c1 was read as OX1R antag-1 -5, OX1R antag-2 5, CHO-K1 Ca antag -5, CHO-K1 Ca PAM -4, CHO-K1 Ca ag 0 and CHO parental Ca 6.
Screening Cc1ccc2[nH]c3c(N4CCN(Cc5ccccc5)CC4)ncnc3c2c1 returned OX1R antag-1 14, OX1R antag-2 80*, CHO-K1 Ca antag 8, CHO-K1 Ca PAM -21, CHO-K1 Ca ag 8 and CHO parental Ca 28.
`CCOc1cc2[nH]c(=O)n(Cc3ccccc3)c(=O)c2cc1OCC` gave OX1R antag-1 -8, OX1R antag-2 2, CHO-K1 Ca antag 26*, CHO-K1 Ca PAM -8, CHO-K1 Ca ag 0 and CHO parental Ca -8.
For FC(F)(F)c1ccccc1Cc1c(-c2ccco2)nc2ccc(Br)cn12 the results were CHO-K1 Ca antag -22, CHO-K1 Ca PAM -1 and CHO-K1 Ca ag 1.
`COc1ccc(C(C(=O)NC2CCCC2)N(Cc2ccccc2)C(=O)CNC(=O)c2ccco2)cc1` (stereo not drawn) gave OX1R antag-1 -38, OX1R antag-2 30, CHO-K1 Ca antag 32*, CHO-K1 Ca PAM -4, CHO-K1 Ca ag 1 and CHO parental Ca -27.
For Cc1nc2ccc(S(=O)(=O)Nc3cccc(-c4nc5cccnc5s4)c3)cc2s1 the results were OX1R antag-1 -18, OX1R antag-2 19, CHO-K1 Ca antag 30*, CHO-K1 Ca PAM -9, CHO-K1 Ca ag 6 and CHO parental Ca -17.
For CCOC(=O)/C=C1\SCC(=O)N1CC(=O)NC(C)C the results were OX1R antag-1 -1, OX1R antag-2 23, CHO-K1 Ca antag -1, CHO-K1 Ca PAM 8, CHO-K1 Ca ag 0 and CHO parental Ca 5.
Screening O=C(OCC(=O)N1CCCC1=O)c1cccc([N+](=O)[O-])c1 returned OX1R antag-1 -19, OX1R antag-2 48*, CHO-K1 Ca antag -7, CHO-K1 Ca PAM 23, CHO-K1 Ca ag 1 and CHO parental Ca -4.
